The values that follow come from the RNAGym collection of RNA variant scans (doi:10.1126/science.aae0568).

B1: tRNA (parent)
chain: GUUCCGUUGGCGUAAUGGUAACGCGUCUCCCUCCUAAGGAGAAGACUGCGGGUUCGAGUCCCGUACGGAACG

This sample holds only a part of the variants without activity. A value given as a limit tells only on which side of the number the result lay.

The variants in this data set derive from B1. Description: yeast fitness relative to wild type (ratio to wild type); higher = fitter; tRNA-Arg(CCU), competitive growth, 37 C, YPD. A digest of the protocol: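 Amplicons of the tRNA-Arg(CCU) gene were sequenced, 100-nucleotide paired-end, from the start population and from each end population of a pooled yeast competition. The competition, in six parallel replicates, lasted 24 hours in YPD at 37°C. Fitness relative to wild type was calculated from changes in genotype frequencies. Genotypes had to have ≥ 100 starting reads, and estimates < 0.5 were set to 0.5.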
For GUUCCGUUGGCGUAAUGGUAACGCGUCUCCCUCCUAAGGAGAAGACUGCGGGUUCGCGUCCAGUAAGGAACG, the yeast fitness is no more than 0.5.
The result for GUUCCGUUGACGCAAUGGUAUCGCGUCUCCCUCCUAAGGAGAAGACUGCGGGUUCGAGUCCCGUACGGAACG reads no more than 0.5; that for GUUCCGUUGGCGUAAUGGUAACGCGUGUCUCUCCUAAGGAGAAGACUGCGGGUUCGAGUCCCGUACGGAACG, 0.619; that for GUUCCGUUGGCGUAAUGGUACCGCGUCUCCCUCCUAAGGAGAAGACUGCAGGUUCGAGUCCCGUACGGAACG, 0.672.
The result for GUUCCAUUGGCGUAAUGGUAACGCGUCUCCCUCCUAAGGAGAAGACAGCGGGUUCGAGUCCCGUACGGAACG reads 0.692.
The result for GUUCCGUUGGCGUAAUAGUAACGCGUCUCCCUCGUAAGGAGAAGACUGCGGGUUCGAGUCCCGUACUGAACG reads no more than 0.5.
As for GUUCCGUUGGCGUAAUGGUAUUGCGUCUCCCUCCUGAGGAGAAGACUGAGGGUUCGAGUCCCGUACGGAACG, the yeast fitness was no more than 0.5.
For GUUCCGUUGGCCUAAUGGUAACGCGCCUCCCUCCUAAGGAGACGACUGCGGGUCCGAGUCCCGUACGGAACG, the yeast fitness is no more than 0.5.
In the case of GUACCGUUGGCGUAAUGGUAACGCGUCUCCCUCCUAAGGAGAAGACCGCGGGUUCGAGUCCCGUACGGAACG, the yeast fitness was 0.835.
Take GUUUCGUUGGCGUAAUGGUAACGCGUCUCCCUCCUAAGGAGAAGACUGUGGGUUCGACUCCCGUACGGAACG: the yeast fitness was 0.782.
The value for GUUCCGUUGGCGAAAUGGUACCGCGUCUUCCUCCUAAGGAGAAGACUGCGGGUUCGAGUCCCGUAAGGAACG was no more than 0.5.
In the case of GUUCCGUUGGCCUAAUGGUAACGCGUCUCCUUCCUAAGGAGAAGACUGCGGGUUCGAGUCCCGUACGGAACG, the yeast fitness amounted to 0.876.
GUUCCGUUGGCGUAAUGGUUACGCGUUUCACUGCUAAGGAGGAGACUGCGCGUUCGAGUCCCGUACGCAACG: the yeast fitness was no more than 0.5.
The value for GUUCCGUUGACGUAAUGGUAACGCAUCUCCCUCCUAAGGAGAAGACUGCGGGUUCGAGUCCCGUACGGAACG was 0.862.
Take GUUCCGUUGGCGUAAUGGUAACGCGUCUGCCUCCUAAGGACAAGACUGCGGGUUCGUGUCCCGUACGGAACG: the yeast fitness was no more than 0.5.
With GUUCCGUUGGCGUAAAGGUAACGCGUCUCCCUCCUAAGGAGAAGACUGCAGGUUCGAGUCCCGUACGGAACG, the yeast fitness came to 0.899.
Turning to GUUCCGUUGGCGUAAUGGUAACCCGUCUCCCUCCUAAGGAGAAGACUGCGGGUUCGAGUCGCGUACGGAACG, the yeast fitness is 0.587.
The result for GUUCCGGUGCCGUAAUGGUAACGCGUCUCCCUUCUAAGGAGAAGACUGCGGGUUCGAGUGCCGUACAGAACG reads no more than 0.5; that for GUUCCGUUGGCGUAAUGGUACCGCGUCUCCCUCCUUAGGAGAAGAGUGCGGGUUCGAGUCCAGUACGGCACG, no more than 0.5; that for GUACCGUUGGCGUAAUGGUAACGCGUCUCCCUCCUAAGGUGAAGACUGCGGGUUCAAGUCCCGUACGGAACG, no more than 0.5.
The value for GUUCCGUUGGAGUAAUGGUAACGCGUCUCCCUCCUAAGGAGAAGACUGCGGGUUCGAGUCCCGUCCGGAACG was 0.607; that for GUUCCGUUGGCGUACUGGAAACGGGUCUCCCUCCUAAGGAGAAGACUGCGGGUUCGAGUCCCAUACGGAACG was no more than 0.5.
As to GUUCGGUUGGCGUAAUGGUAACGCGUCUCCCUCCUAAGGAGAAGACUGCGGGUUCGAGCCCCGUACGGAACG, the yeast fitness was 0.852.
The result for GUUCCGUUGGCGUAAUGGUACCGCGUCUCCCUCCUAAGGAGAAGACUGCGGGUUCGAGUCCCGUUCAGAACG reads 0.543.
The value for GUUCCGUUGGCGUAAUGGUAACGCGCCUCCCUCCUAAGGAGAAGACUGCGGGAUCGAGUCCCGUACGGAACG was 0.706.
The value for GUUCGGUUGGCAUAAUGGUAACGCAUCUCCCUCCUAAGGAGAAGACUGCGGGUUCGAGUCCCGUACGGAACG was 0.783.
In the case of GUUCCGUUGGCGUAAUGGUAACGCGUCUCUCUCCUAAGGAGAAGACUGCGGGUUCGAGUCCCGUACAGAACG, the yeast fitness worked out at 0.921.
Take GUUCCAUUGGCGUAAUGGUAACGCGUCUCCCUCCUAAGGAGAAGCGUGCGGGUUCGAGUCCCGUAUGGAACG: the yeast fitness is no more than 0.5.
GUUCCGUUGGAGUAAUGGUAACGCGUCUCCCUCCUAAGGGGAAGACUGCGGGCUCGAGUCCCGUACGGAACG: the yeast fitness was 0.619.
The result for GUUCCGUUAGCGUAAUGGUAACGCGUCUACCUCAUAAGGAGAAGACUGCGGGUUCGAGUCCCGUACGGAACG reads 0.576; that for GUUCCGUUGGCGUAAUGGUUGCGCGUCUCCUUCCUAAGGAGAAGAAUGCGGGUUCGAGUCCCGUACGGAACG, no more than 0.5.
Take GUUGGGUUGACGUAAUGAUAACGCGUCUCCCUCCUAAGGAGCAGACUGCGGGUUCGAGUCCCGUACGGAACG: the yeast fitness was no more than 0.5.
Turning to GUUCGGUUGGCGUAAUGGUAACGCGUCUCCCUCCUAAGGAGAAGACUGCGGGUACGAGUCCCGUACGGAACG, the yeast fitness turned out to be 0.666.
The result for GUUCCGUUGGCGUAAUGGUAACGCGUCUCCCUCCUAAGGAGAAGACUACGGGUUGGAGUCCUGUACGGAACG reads no more than 0.5.
Take GUUCCGGUGGCGUAAUGGUAACUCGUGGCCCUCCUAAGGAGAAGACUGCGGGUUCGAGUACCGUACGGAACG: the yeast fitness was no more than 0.5.
Take GUUCCGUUGGCGUACUGGUAACGCGUCUCCCUCCUAAGGAGGAGACUGCGGGUUCGAGUCCCGUACUGAACG: the yeast fitness turned out to be 0.522.
The value for GUUCCGUUGGCGUAAUGGUAUCGCGUCUGCGUCCUAAGGAGAUGACUGCGGGUUCGAGUCCCGUACGGAACG was 0.574.
On to GUUCCGUUGGCGUAAUGGUAACGCGUCUCCCUCCUAAGCAGCAGCCUGCGGGUUCGAGUCCCGUACGGAACG, for which the yeast fitness was 0.538.
